Compound activity as filed in PubChem BioAssay.
Rows were chosen to be rich in hits. Some 4.2% of all compounds tested hit in one or more screens of this group.
GAA850 FXN act: activators of GAA850 frataxin (FXN) promoter; HEK293 lucGAA850 FXN promoter luciferase reporter, 24 h; percent of 10 µM SAHA response; AID 540364; 0.56% of 360,000 active; activation, % at 6 µM;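 active = activation above the average of all compounds screened plus 3 SD, cutoff fixed separately per campaign, cut at about 7.5% in these data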;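 note: 0% = DMSO wells and 100% = 10 µM SAHA wells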
AHR act: activates the human aryl hydrocarbon receptor. P35869. AHR-responsive luciferase reporter cells, luminescence. activation, % at 5 µM. 2.5% of 320,000 active. AID 2796; in the data active = activation above about 47%;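 note: 0% = vehicle wells and 100% = reference agonist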
Target sequence (P35869 whole entry, looked up): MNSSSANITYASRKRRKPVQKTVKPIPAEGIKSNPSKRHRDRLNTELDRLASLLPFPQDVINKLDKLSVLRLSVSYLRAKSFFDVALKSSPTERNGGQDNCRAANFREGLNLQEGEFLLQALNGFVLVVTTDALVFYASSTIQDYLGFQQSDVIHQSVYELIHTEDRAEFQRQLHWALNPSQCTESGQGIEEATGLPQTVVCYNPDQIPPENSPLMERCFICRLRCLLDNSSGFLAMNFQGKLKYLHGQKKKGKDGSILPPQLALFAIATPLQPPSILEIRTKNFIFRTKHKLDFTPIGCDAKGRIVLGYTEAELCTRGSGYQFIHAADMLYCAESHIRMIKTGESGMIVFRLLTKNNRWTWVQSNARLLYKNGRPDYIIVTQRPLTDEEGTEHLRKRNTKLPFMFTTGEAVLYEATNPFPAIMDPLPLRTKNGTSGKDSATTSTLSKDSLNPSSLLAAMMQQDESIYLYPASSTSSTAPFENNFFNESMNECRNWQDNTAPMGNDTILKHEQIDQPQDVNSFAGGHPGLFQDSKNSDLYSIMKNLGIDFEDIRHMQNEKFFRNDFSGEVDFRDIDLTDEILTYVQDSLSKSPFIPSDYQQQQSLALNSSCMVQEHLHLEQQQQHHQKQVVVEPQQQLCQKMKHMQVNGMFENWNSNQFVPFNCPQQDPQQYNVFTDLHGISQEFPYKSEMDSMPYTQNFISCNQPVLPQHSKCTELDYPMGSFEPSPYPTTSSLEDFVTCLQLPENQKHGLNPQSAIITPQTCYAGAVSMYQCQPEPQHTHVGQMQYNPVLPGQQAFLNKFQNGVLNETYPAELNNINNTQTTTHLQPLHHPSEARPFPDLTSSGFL
CTSL1 counter: cathepsin L1 inhibition, PFM18AAP counter-screen; inhibition, % at 5.96 µM; 0.49% of 300,000 active; recombinant F. hepatica cathepsin L1, Z-Leu-Arg-MCA fluorescence;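 active = inhibition above the mean of all tested compounds plus 3 SD, set per screening campaign, cut at about 17% in these data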;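 note: 0% = plate median of test compound wells and 100% = 1 µM Z-Phe-Ala-diazomethylketone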
SENP1 FRET inh: blocks the human SENP1 SUMO protease catalytic domain. Q9P0U3. recombinant SENP1 catalytic domain, CyPet-SUMO1-YPet FRET cleavage. inhibition, % at 10 µM. 0.21% of 360,000 active;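 active = inhibition at least 30% at 10 µM, raw YFP signal under a set limit, fluorescence ratio 0.5 to 1.5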;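 note: 0% = enzyme with DMSO and 100% = no enzyme wells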
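Assay system – human recombinant His6-tagged SENP1 catalytic domain enzyme · Input – SENP1 enzyme, 20 pM final · Buffer or medium – Tris pH 8 buffer plus EDTA, NaCl, BME, BSA, NP40, catalase · Schedule – 50 min reaction at room temperature · Technique – FRET read of cyan and yellow fluorescence · Control set – no-enzyme wells low, DMSO-plus-enzyme wells high control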
HDAC3 inh: blocks human histone deacetylase 3 | O15379 | recombinant HDAC3, fluorogenic peptide/trypsin coupled, fluorescence | inhibition, % at 8.3 µM | 0.15% of 320,000 active | AID 2718; in the data active = inhibition above about 26%, passing the limit was not always enough
M18AAP inhibitor: blocks P. falciparum M18 aspartyl aminopeptidase | AID 1822 | inhibition, % at 7.35 µM | 1.2% of 290,000 active | recombinant PfM18AAP, H-Glu-NHMec fluorogenic cleavage;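 active = inhibition above the campaign mean inhibition over all tested compounds plus 3 SD, cut at about 28% in these data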;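 note: 0% = plate median of test compound wells and 100% = 2 mM ZnCl2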
Active calls of the source: *.

For N/C(=N\OC(=O)c1cccc(Br)c1)c1ccccc1 the results were GAA850 FXN act 5.8, AHR act 74.2*, CTSL1 counter -1.6, SENP1 FRET inh 0.1, HDAC3 inh -2.8 and M18AAP inhibitor 7.5.
For COc1c2c(nc3occc13)C(CC=C(C)C)(OC)C(OC(C)=O)CC2 (stereo unspecified) the results were GAA850 FXN act -1.8, AHR act 72.5*, CTSL1 counter -0.3, SENP1 FRET inh -1.0, HDAC3 inh 0.1 and M18AAP inhibitor -6.7.
`COc1ccc(N2CCN(S(=O)(=O)c3cnc[nH]3)CC2)cc1` gave GAA850 FXN act 2.3, AHR act -0.5, CTSL1 counter 16.9*, SENP1 FRET inh 0.0, HDAC3 inh -4.1 and M18AAP inhibitor -5.6.
COc1cccc(CNc2nc3cc(-c4cccc(C(=O)NCCO)c4)sc3c(=O)n2C)c1 was read as GAA850 FXN act -0.6 and SENP1 FRET inh 0.6.
For CCOc1ccc(S(=O)(=O)Nc2ccc(C(=O)N/N=C(\C)c3ccc(-n4ccnc4)cc3)cc2)cc1 the results were GAA850 FXN act 1.4, AHR act 53.7*, CTSL1 counter 7.4, SENP1 FRET inh 1.6, HDAC3 inh 6.0 and M18AAP inhibitor 0.9.
For COc1ccc(CCNc2nc3ccccc3n3nnnc23)cc1OC the results were GAA850 FXN act 3.7, AHR act 53.6*, CTSL1 counter 2.0, SENP1 FRET inh -64.4, HDAC3 inh -1.4 and M18AAP inhibitor 1.1.
For CC(C)CN(C(=O)c1cc(=O)[nH]c2ccccc12)c1c(N)n(Cc2ccccc2)c(=O)[nH]c1=O the results were GAA850 FXN act -2.0, AHR act 0.0, CTSL1 counter 4.2, SENP1 FRET inh -7.4 and HDAC3 inh 1.9.
`CCOc1ccccc1NC(=O)c1cccc2ccccc12` gave GAA850 FXN act 2.0, AHR act 74.3*, CTSL1 counter -0.4, SENP1 FRET inh 1.4, HDAC3 inh -15.6 and M18AAP inhibitor -9.9.
CCOCCCNC(=O)c1cc2c(-c3ccc(Cl)cc3)nn(C)c2s1 was read as GAA850 FXN act -2.0, AHR act 56.1*, CTSL1 counter 9.3, SENP1 FRET inh -1.4, HDAC3 inh -6.7 and M18AAP inhibitor -10.1.
For O=C(Nc1nc2ccccc2[nH]1)NC1CCCCC1 the results were GAA850 FXN act 3.0, AHR act 0.4, CTSL1 counter 7.7, SENP1 FRET inh 1.2 and M18AAP inhibitor -3.6.
Screening Clc1nc(Cl)nc(NCCC2=CCCCC2)n1 returned GAA850 FXN act 0.6, AHR act 0.2, CTSL1 counter -0.4, SENP1 FRET inh 0.1, HDAC3 inh 2.1 and M18AAP inhibitor 2.6.
O=C(Nc1sc2c(c1C(=O)N1CCOCC1)CCCCC2)c1cccnc1 was read as GAA850 FXN act 5.0, AHR act 7.1, CTSL1 counter 18.9*, SENP1 FRET inh -0.4, HDAC3 inh 1.0 and M18AAP inhibitor 9.9.
Screening O=C(c1ccc(CS(=O)(=O)c2c(Cl)cccc2Cl)o1)N1CCN(c2ccccn2)CC1 returned GAA850 FXN act 0.6, AHR act 93.8*, CTSL1 counter 1.7, SENP1 FRET inh 2.0, HDAC3 inh 3.5 and M18AAP inhibitor 2.1.
Screening CS(=O)(=O)Nc1ccc(N2CCN(c3ccc(C(F)(F)F)cn3)CC2)nc1 returned GAA850 FXN act -1.1, AHR act -5.1, CTSL1 counter 2.6, SENP1 FRET inh -8.6, HDAC3 inh 0.0 and M18AAP inhibitor -11.5.
N#C/C(=C\c1ccccc1)C(=O)Nc1ccccn1 was read as GAA850 FXN act 0.9, AHR act -0.4, CTSL1 counter -2.4, SENP1 FRET inh -40.5, HDAC3 inh -9.7 and M18AAP inhibitor -9.1.
For Cc1ccc(C)c(S(=O)(=O)N2CCCCC2CCNC(=O)C(=O)NCCc2ccco2)c1 (stereo unspecified) the results were GAA850 FXN act -0.1, AHR act 1.9, CTSL1 counter 2.0, SENP1 FRET inh 3.3 and HDAC3 inh 6.2.
`O=C(Nn1c(O)c(C=C2N=c3ccccc3=N2)sc1=S)c1ccc(Cl)cc1` gave GAA850 FXN act 0.2, AHR act 22.1, CTSL1 counter 5.1, SENP1 FRET inh -10.9, HDAC3 inh 11.1 and M18AAP inhibitor 25.2.
For COCCc1ccc(OC2(C)CCN(Cc3ccc(OC)c4ccccc34)C2)cc1 (stereo unspecified) the results were GAA850 FXN act 0.5 and SENP1 FRET inh -1.6.
Screening COc1ccc(C2=CC(=O)C[C@H](CN3C(=O)c4ccccc4C3=O)N(C(=O)OC(C)(C)C)O2)cc1 returned GAA850 FXN act 1.5 and SENP1 FRET inh -34.9.
For O=C(c1cc2cc(Br)ccc2o1)N1CCCC1 the results were GAA850 FXN act 6.0, AHR act -10.4, CTSL1 counter 8.8, SENP1 FRET inh 2.2, HDAC3 inh 1.8 and M18AAP inhibitor 3.8.
Brc1ccc(C2=CC(c3cccs3)n3ncnc3N2)cc1 (stereo unspecified) was read as GAA850 FXN act 1.5, AHR act 84.5*, CTSL1 counter 2.0, SENP1 FRET inh -23.3, HDAC3 inh -1.2 and M18AAP inhibitor 11.4.
C(=N\N(c1ccccc1)c1ccccc1)/c1ccccn1 was read as GAA850 FXN act 2.2, AHR act 2.9, CTSL1 counter 5.4, SENP1 FRET inh 0.5, HDAC3 inh 3.3 and M18AAP inhibitor -2.5.
For Cc1ccc2cn[nH]c2c1NC(=S)NC(=O)c1ccccc1 the results were GAA850 FXN act 0.2, AHR act 13.6, CTSL1 counter -0.8, SENP1 FRET inh 0.5, HDAC3 inh 0.3 and M18AAP inhibitor 6.1.
Cc1oc2ccc(OCC(N)=O)cc2c1C(=O)OC(C)C was read as GAA850 FXN act 0.5, AHR act 58.8*, CTSL1 counter -1.2, SENP1 FRET inh -4.0, HDAC3 inh 0.6 and M18AAP inhibitor -24.1.
`O=c1oc2ccccc2c(Nc2cccc3cccnc23)c1[N+](=O)[O-]` gave GAA850 FXN act 1.5, AHR act 57.5*, CTSL1 counter 2.8, SENP1 FRET inh 2.6, HDAC3 inh -0.4 and M18AAP inhibitor 15.9.
N#CCSc1n[nH]c2nc3c(c(=O)n12)C1(CCCC1)Cc1ccccc1-3 was read as GAA850 FXN act 1.3, AHR act 51.9*, CTSL1 counter 4.8, SENP1 FRET inh -119.0, HDAC3 inh -10.9 and M18AAP inhibitor 9.7.
Screening N#C/C(=C(/O)c1cccs1)c1nc2ccccc2[nH]1 returned GAA850 FXN act 1.6, AHR act 54.1*, CTSL1 counter 9.5, SENP1 FRET inh -93.6, HDAC3 inh -0.2 and M18AAP inhibitor -13.1.
For CCN1C(=O)[C@H]2[C@H]3CN=C(SCc4ccc(OC)cc4)N3[C@@](CC)(C(=O)OC)[C@H]2C1=O the results were GAA850 FXN act -0.2 and SENP1 FRET inh 1.1.
